Experimental data reported in ChEMBL document CHEMBL3352113, “Cytoprotective pyridinol antioxidants as potential therapeutic agents for neurodegenerative and mitochondrial diseases” (Bioorg Med Chem, 2014).
The source made the active and inactive calls. The calls are words filed in the database; no cut-off is given here.

Test system: Lymphocyte
Test: Cytoprotective activity in human lymphocytes obtained from FRDA patient assessed as viable cells after 16 hrs by trypan blue exclusion assay
Format: functional, cell-based
Details: not given
Outline: (§1)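 Lymphocytes from FRDA or Leigh's syndrome patients, grown in RPMI-1640 with 15% fetal calf serum and 2 mM glutamine, kept in log phase. Test agents at 0.1, 0.5 and 2.5 µM; diethyl maleate (DEM) added to deplete glutathione and induce oxidative stress. Viability expressed relative to untreated cells (100%). Values are mean ± SD/SEM as tabulated.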

Structure (SMILES)	Activity
Cc1c(N(C)C)nc(CCCCCCCCCCO)c(O)c1C	Dose-dependent effect
CCCCCCCCCCc1c(C)c(N(C)C)nc(C)c1O	Dose-dependent effect
CCCCCCCCCCCCCCCCCCCc1c(C)c(N(C)C)nc(C)c1O	Dose-dependent effect
CCCCCCCCCCCCCCCCCCCc1nc(N(C)C)c(C)c(C)c1O	Dose-dependent effect

Test system: Lymphocyte
Test: Cytoprotective activity in human lymphocytes obtained from Leigh's syndrome patient assessed as viable cells at 0.5 uM after 16 hrs by trypan blue exclusion assay
Format: functional
Details: read-out: Activity
Outline: as §1

Structure (SMILES)	viability at 0.5 µM [%]
Cc1c(N(C)C)nc(CCCCCCCCCCO)c(O)c1C	36
CCCCCCCCCCc1c(C)c(N(C)C)nc(C)c1O	87
CCCCCCCCCCCCCCCCCCCc1c(C)c(N(C)C)nc(C)c1O	8
CCCCCCCCCCCCCCCCCCCc1nc(N(C)C)c(C)c(C)c1O	7

Organism: Bos taurus
Test: Inhibition of bovine heart mitochondrial NADH oxidase complex I/III/IV assessed as remaining activity at 1 uM by spectrophotometry relative to untreated control
Details: not given

Structure (SMILES)	Activity [%]
Cc1c(N(C)C)nc(CCCCCCCCCCO)c(O)c1C	27
CCCCCCCCCCc1c(C)c(N(C)C)nc(C)c1O	49
CCCCCCCCCCCCCCCCCCCc1c(C)c(N(C)C)nc(C)c1O	98
CCCCCCCCCCCCCCCCCCCc1nc(N(C)C)c(C)c(C)c1O	93

Test system: Lymphocyte
Test: Increase in ATP production in CoQ10-deficient lymphocytes (unknown origin) assessed as cellular ATP level at 10 uM after 48 hrs using luciferin-luciferase reaction by bioluminescence assay relative to control
Format: functional
Details: not given
Outline: (§2)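 CoQ10-deficient lymphocyte line GM17932 grown in glucose-free RPMI 1640 with 25 mM galactose, 2 mM glutamine and 10% dialyzed FBS, forcing oxidative phosphorylation. Incubated with compounds at 5, 10 or 25 µM for 48 h. Total intracellular ATP measured by luciferin–luciferase reaction, expressed as % of untreated control.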

Structure (SMILES)	Activity [%]
Cc1c(N(C)C)nc(CCCCCCCCCCO)c(O)c1C	20
CCCCCCCCCCc1c(C)c(N(C)C)nc(C)c1O	40
CCCCCCCCCCCCCCCCCCCc1c(C)c(N(C)C)nc(C)c1O	103
CCCCCCCCCCCCCCCCCCCc1nc(N(C)C)c(C)c(C)c1O	102

Test system: Lymphocyte
Test: Increase in ATP production in CoQ10-deficient lymphocytes (unknown origin) assessed as cellular ATP level at 25 uM after 48 hrs using luciferin-luciferase reaction by bioluminescence assay relative to control
Format: functional
Details: not given
Outline: as §2

Structure (SMILES)	Activity [%]
Cc1c(N(C)C)nc(CCCCCCCCCCO)c(O)c1C	3
CCCCCCCCCCc1c(C)c(N(C)C)nc(C)c1O	2
CCCCCCCCCCCCCCCCCCCc1c(C)c(N(C)C)nc(C)c1O	86
CCCCCCCCCCCCCCCCCCCc1nc(N(C)C)c(C)c(C)c1O	99

Organism: Bos taurus
Test: Inhibition of bovine heart mitochondrial NADH oxidase complex I/III/IV assessed as remaining activity at 10 uM by spectrophotometry relative to untreated control
Details: not given

Structure (SMILES)	Activity [%]
Cc1c(N(C)C)nc(CCCCCCCCCCO)c(O)c1C	6
CCCCCCCCCCc1c(C)c(N(C)C)nc(C)c1O	8
CCCCCCCCCCCCCCCCCCCc1c(C)c(N(C)C)nc(C)c1O	81
CCCCCCCCCCCCCCCCCCCc1nc(N(C)C)c(C)c(C)c1O	85

Test system: not listed separately
Test: Metabolic stability in bovine liver microsomes at 25 uM after 30 mins by reverse phase HPLC analysis
Format: ADME, Bos taurus
Details: cattle, read-out: Stability
Outline: (§3)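 Compounds incubated 30 min with activated bovine liver microsomes. Remaining parent compound quantified by reversed-phase HPLC and expressed as % recovered; mean ± SD.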

remaining at 0.5 h, 25 µM [%]	Structure (SMILES)
70	CCCCCCCCCCc1c(C)c(N(C)C)nc(C)c1O
50	CCCCCCCCCCCCCCCCCCCc1c(C)c(N(C)C)nc(C)c1O
50	CCCCCCCCCCCCCCCCCCCc1nc(N(C)C)c(C)c(C)c1O

Test system: Lymphocyte
Test: Increase in ATP production in CoQ10-deficient lymphocytes (unknown origin) assessed as cellular ATP level at 5 uM after 48 hrs using luciferin-luciferase reaction by bioluminescence assay relative to control
Format: functional
Details: not given
Outline: as §2

Structure (SMILES)	Activity [%]
Cc1c(N(C)C)nc(CCCCCCCCCCO)c(O)c1C	50
CCCCCCCCCCc1c(C)c(N(C)C)nc(C)c1O	87
CCCCCCCCCCCCCCCCCCCc1c(C)c(N(C)C)nc(C)c1O	106
CCCCCCCCCCCCCCCCCCCc1nc(N(C)C)c(C)c(C)c1O	102

Test system: Lymphocyte
Test: Inhibition of oxidative stress-induced mitochondrial membrane depolarization in diethyl maleate-treated human lymphocytes obtained from FRDA patient assessed as cells with intact mitochondrial membrane potential at 100 nM pretreated for 16 hrs using TMRM by FACS analysis (reference value: 95%)
Format: functional
Parameters: scale not given: the % may be the effect or the level left
Details: not given

Structure (SMILES)	Activity [%]
Cc1c(N(C)C)nc(CCCCCCCCCCO)c(O)c1C	24
CCCCCCCCCCc1c(C)c(N(C)C)nc(C)c1O	60
CCCCCCCCCCCCCCCCCCCc1c(C)c(N(C)C)nc(C)c1O	23
CCCCCCCCCCCCCCCCCCCc1nc(N(C)C)c(C)c(C)c1O	24

Test system: Lymphocyte
Test: Cytoprotective activity in human lymphocytes obtained from FRDA patient assessed as viable cells at 2.5 uM after 16 hrs by trypan blue exclusion assay
Format: functional
Details: read-out: Activity
Outline: as §1

Structure (SMILES)	viability at 2.5 µM [%]
Cc1c(N(C)C)nc(CCCCCCCCCCO)c(O)c1C	87
CCCCCCCCCCc1c(C)c(N(C)C)nc(C)c1O	86
CCCCCCCCCCCCCCCCCCCc1c(C)c(N(C)C)nc(C)c1O	87
CCCCCCCCCCCCCCCCCCCc1nc(N(C)C)c(C)c(C)c1O	76

Organism: Bos taurus
Test: Inhibition of bovine heart mitochondrial NADH oxidase complex I/III/IV assessed as remaining activity at 5 uM by spectrophotometry relative to untreated control
Details: not given

Structure (SMILES)	Activity [%]
Cc1c(N(C)C)nc(CCCCCCCCCCO)c(O)c1C	9
CCCCCCCCCCc1c(C)c(N(C)C)nc(C)c1O	35
CCCCCCCCCCCCCCCCCCCc1c(C)c(N(C)C)nc(C)c1O	83
CCCCCCCCCCCCCCCCCCCc1nc(N(C)C)c(C)c(C)c1O	88

Test system: Lymphocyte
Test: Inhibition of ROS generation in diethyl maleate-treated human lymphocytes obtained from FRDA patient compound pretreated at 100 to 500 nM for 16 hrs using DCFH-DA by FACS analysis
Format: functional, cell-based
Details: not given
Outline: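 FRDA lymphocytes pretreated with compounds at 100, 250 and 500 nM for 16 h, then given DEM for 80 min to raise ROS. Stained with DCFH-DA for 15 min, then DCF fluorescence read by flow cytometry. Reported as % ROS scavenging; mean ± SEM of three experiments run in duplicate.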

Structure (SMILES)	inhibition
Cc1c(N(C)C)nc(CCCCCCCCCCO)c(O)c1C	inactive
CCCCCCCCCCc1c(C)c(N(C)C)nc(C)c1O	Active
CCCCCCCCCCCCCCCCCCCc1c(C)c(N(C)C)nc(C)c1O	inactive
CCCCCCCCCCCCCCCCCCCc1nc(N(C)C)c(C)c(C)c1O	inactive

Test system: Lymphocyte
Test: Cytoprotective activity in human lymphocytes obtained from Leigh's syndrome patient assessed as viable cells after 16 hrs by trypan blue exclusion assay
Format: functional, cell-based
Details: not given
Outline: as §1

Structure (SMILES)	Activity
Cc1c(N(C)C)nc(CCCCCCCCCCO)c(O)c1C	Dose-dependent effect
CCCCCCCCCCc1c(C)c(N(C)C)nc(C)c1O	Dose-dependent effect
CCCCCCCCCCCCCCCCCCCc1c(C)c(N(C)C)nc(C)c1O	Dose-dependent effect
CCCCCCCCCCCCCCCCCCCc1nc(N(C)C)c(C)c(C)c1O	Dose-dependent effect

Test system: Lymphocyte
Test: Cytoprotective activity in human lymphocytes obtained from Leigh's syndrome patient assessed as viable cells at 0.1 uM after 16 hrs by trypan blue exclusion assay
Format: functional
Details: read-out: Activity
Outline: as §1

Structure (SMILES)	viability at 0.1 µM [%]
Cc1c(N(C)C)nc(CCCCCCCCCCO)c(O)c1C	20
CCCCCCCCCCc1c(C)c(N(C)C)nc(C)c1O	19
CCCCCCCCCCCCCCCCCCCc1c(C)c(N(C)C)nc(C)c1O	8
CCCCCCCCCCCCCCCCCCCc1nc(N(C)C)c(C)c(C)c1O	4

Test system: Lymphocyte
Test: Inhibition of oxidative stress-induced mitochondrial membrane depolarization in diethyl maleate-treated human lymphocytes obtained from FRDA patient assessed as cells with intact mitochondrial membrane potential at 250 nM pretreated for 16 hrs using TMRM by FACS analysis (reference value: 95%)
Format: functional
Parameters: scale not given: the % may be the effect or the level left
Details: not given

Structure (SMILES)	Activity [%]
Cc1c(N(C)C)nc(CCCCCCCCCCO)c(O)c1C	36
CCCCCCCCCCc1c(C)c(N(C)C)nc(C)c1O	78
CCCCCCCCCCCCCCCCCCCc1c(C)c(N(C)C)nc(C)c1O	42
CCCCCCCCCCCCCCCCCCCc1nc(N(C)C)c(C)c(C)c1O	44

Test system: Lymphocyte
Test: Cytoprotective activity in human lymphocytes obtained from Leigh's syndrome patient assessed as viable cells at 2.5 uM after 16 hrs by trypan blue exclusion assay
Format: functional
Details: read-out: Activity
Outline: as §1

Structure (SMILES)	viability at 2.5 µM [%]
Cc1c(N(C)C)nc(CCCCCCCCCCO)c(O)c1C	74
CCCCCCCCCCc1c(C)c(N(C)C)nc(C)c1O	86
CCCCCCCCCCCCCCCCCCCc1c(C)c(N(C)C)nc(C)c1O	87
CCCCCCCCCCCCCCCCCCCc1nc(N(C)C)c(C)c(C)c1O	66

Test system: Lymphocyte
Test: Inhibition of lipid peroxidation in diethyl maleate-treated human lymphocytes obtained from FRDA patient at 100 to 250 nM after 16 hrs using C11-BODIPY581/591 by FACS analysis
Format: functional, cell-based
Details: not given
Outline: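 FRDA lymphocytes depleted of glutathione with DEM, probed with C11-BODIPY581/591. Green (oxidized) fluorescence read by flow cytometry at 490/510 nm. Median mean fluorescence taken relative to untreated control and converted to % lipid peroxidation scavenging; mean ± SEM, n = 3.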

Structure (SMILES)	inhibition
Cc1c(N(C)C)nc(CCCCCCCCCCO)c(O)c1C	inactive
CCCCCCCCCCc1c(C)c(N(C)C)nc(C)c1O	Active
CCCCCCCCCCCCCCCCCCCc1c(C)c(N(C)C)nc(C)c1O	inactive
CCCCCCCCCCCCCCCCCCCc1nc(N(C)C)c(C)c(C)c1O	inactive

Organism: Bos taurus
Test: Inhibition of bovine heart mitochondrial NADH oxidase complex I/III/IV assessed as remaining activity by spectrophotometry relative to untreated control
Details: not given

Structure (SMILES)	inhibition
Cc1c(N(C)C)nc(CCCCCCCCCCO)c(O)c1C	Dose-dependent effect
CCCCCCCCCCc1c(C)c(N(C)C)nc(C)c1O	Dose-dependent effect
CCCCCCCCCCCCCCCCCCCc1c(C)c(N(C)C)nc(C)c1O	Dose-dependent effect
CCCCCCCCCCCCCCCCCCCc1nc(N(C)C)c(C)c(C)c1O	Dose-dependent effect

Test system: Lymphocyte
Test: Cytoprotective activity in human lymphocytes obtained from FRDA patient assessed as viable cells at 0.1 uM after 16 hrs by trypan blue exclusion assay
Format: functional
Details: read-out: Activity
Outline: as §1

Structure (SMILES)	viability at 0.1 µM [%]
Cc1c(N(C)C)nc(CCCCCCCCCCO)c(O)c1C	17
CCCCCCCCCCc1c(C)c(N(C)C)nc(C)c1O	34
CCCCCCCCCCCCCCCCCCCc1c(C)c(N(C)C)nc(C)c1O	20
CCCCCCCCCCCCCCCCCCCc1nc(N(C)C)c(C)c(C)c1O	17

Test system: Lymphocyte
Test: Inhibition of oxidative stress-induced mitochondrial membrane depolarization in diethyl maleate-treated human lymphocytes obtained from FRDA patient assessed as cells with intact mitochondrial membrane potential at 500 nM pretreated for 16 hrs using TMRM by FACS analysis (reference value: 95%)
Format: functional
Parameters: scale not given: the % may be the effect or the level left
Details: not given

Structure (SMILES)	Activity [%]
Cc1c(N(C)C)nc(CCCCCCCCCCO)c(O)c1C	50
CCCCCCCCCCc1c(C)c(N(C)C)nc(C)c1O	89
CCCCCCCCCCCCCCCCCCCc1c(C)c(N(C)C)nc(C)c1O	64
CCCCCCCCCCCCCCCCCCCc1nc(N(C)C)c(C)c(C)c1O	65

Test system: Lymphocyte
Test: Cytoprotective activity in human lymphocytes obtained from FRDA patient assessed as viable cells at 0.5 uM after 16 hrs by trypan blue exclusion assay
Format: functional
Details: read-out: Activity
Outline: as §1

Structure (SMILES)	viability at 0.5 µM [%]
Cc1c(N(C)C)nc(CCCCCCCCCCO)c(O)c1C	28
CCCCCCCCCCc1c(C)c(N(C)C)nc(C)c1O	84
CCCCCCCCCCCCCCCCCCCc1c(C)c(N(C)C)nc(C)c1O	50
CCCCCCCCCCCCCCCCCCCc1nc(N(C)C)c(C)c(C)c1O	38

Test system: Lymphocyte
Test: Inhibition of oxidative stress-induced mitochondrial membrane depolarization in diethyl maleate-treated human lymphocytes obtained from FRDA patient assessed as cells with intact mitochondrial membrane potential pretreated for 16 hrs using TMRM by FACS analysis
Format: functional, cell-based
Details: not given

Structure (SMILES)	inhibition
CCCCCCCCCCc1c(C)c(N(C)C)nc(C)c1O	Dose-dependent effect

Test system: not listed separately
Test: Drug metabolism in bovine liver microsomes at 25 uM after 30 mins by reverse phase HPLC analysis
Format: ADME, Bos taurus
Details: cattle, read-out: Drug metabolism
Outline: as §3

metabolised at 0.5 h, 25 µM [%]	Structure (SMILES)
60	Cc1c(N(C)C)nc(CCCCCCCCCCO)c(O)c1C
